The results in this text go back to ChEMBL document CHEMBL1154557, “Induction of choline acetyltransferase activity in cholinergic neurons by stolonidiol: structure-activity relationship” (J Nat Prod, 2000).

In data set [1] the target is T1, Choline O-acetyltransferase (Rattus norvegicus) (UniProt P32738).
T1 sequence (whole entry): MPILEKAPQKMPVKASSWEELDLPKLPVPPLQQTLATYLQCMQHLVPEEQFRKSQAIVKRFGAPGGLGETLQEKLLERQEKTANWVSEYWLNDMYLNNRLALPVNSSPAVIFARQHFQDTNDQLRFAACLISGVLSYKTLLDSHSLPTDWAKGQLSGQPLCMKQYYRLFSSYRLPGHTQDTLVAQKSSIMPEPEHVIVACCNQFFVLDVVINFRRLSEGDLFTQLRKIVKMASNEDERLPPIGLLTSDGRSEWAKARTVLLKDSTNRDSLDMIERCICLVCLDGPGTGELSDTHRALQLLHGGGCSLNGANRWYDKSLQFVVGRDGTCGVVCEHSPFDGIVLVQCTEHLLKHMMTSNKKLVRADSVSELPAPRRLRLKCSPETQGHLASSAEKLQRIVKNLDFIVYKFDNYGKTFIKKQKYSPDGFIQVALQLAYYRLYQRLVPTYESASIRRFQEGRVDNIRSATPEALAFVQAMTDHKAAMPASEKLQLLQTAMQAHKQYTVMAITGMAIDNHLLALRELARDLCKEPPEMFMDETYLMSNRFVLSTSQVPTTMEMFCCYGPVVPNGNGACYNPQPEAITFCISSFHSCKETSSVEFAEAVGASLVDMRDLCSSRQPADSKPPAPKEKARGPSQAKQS
As to the kind of experiment: Induction of ChAT activity in rat forebrain cells at 0.1 ug/mL relative to control. The class given is cell-based. An outline of the steps: (§1)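 Basal forebrain from E17–19 rat embryos, papain-dissociated, plated at 1 × 10^6 cells/well in DMEM/F12 with 5% FBS and 5% horse serum. After 7 days of preculture, cells were exposed for 3 days. Lysate (1% Triton X-100, pH 6.8 Tris) was incubated with 25 µM [14C]acetyl-CoA and 8 mM choline with eserine for 1 h at 37 °C. Extracted [14C]ACh was counted. Results are % of control, n = 3.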

The target of data set [2] is T1, Choline O-acetyltransferase (Rattus norvegicus). As to the kind of experiment: Induction of ChAT activity in rat forebrain cells at 1 ug/mL relative to control. Format: cell-based. An outline of the steps:
as §1

The target is the same in data set [3]. As to the kind of experiment: Induction of ChAT activity in rat forebrain cultured cells at 0.01 ug/mL after 3 days relative to control. The class given is cell-based. In outline:
as §1

Data set [4] has as its target T2, Choline O-acetyltransferase (Mus musculus) (UniProt Q03059).
T2 sequence (whole entry): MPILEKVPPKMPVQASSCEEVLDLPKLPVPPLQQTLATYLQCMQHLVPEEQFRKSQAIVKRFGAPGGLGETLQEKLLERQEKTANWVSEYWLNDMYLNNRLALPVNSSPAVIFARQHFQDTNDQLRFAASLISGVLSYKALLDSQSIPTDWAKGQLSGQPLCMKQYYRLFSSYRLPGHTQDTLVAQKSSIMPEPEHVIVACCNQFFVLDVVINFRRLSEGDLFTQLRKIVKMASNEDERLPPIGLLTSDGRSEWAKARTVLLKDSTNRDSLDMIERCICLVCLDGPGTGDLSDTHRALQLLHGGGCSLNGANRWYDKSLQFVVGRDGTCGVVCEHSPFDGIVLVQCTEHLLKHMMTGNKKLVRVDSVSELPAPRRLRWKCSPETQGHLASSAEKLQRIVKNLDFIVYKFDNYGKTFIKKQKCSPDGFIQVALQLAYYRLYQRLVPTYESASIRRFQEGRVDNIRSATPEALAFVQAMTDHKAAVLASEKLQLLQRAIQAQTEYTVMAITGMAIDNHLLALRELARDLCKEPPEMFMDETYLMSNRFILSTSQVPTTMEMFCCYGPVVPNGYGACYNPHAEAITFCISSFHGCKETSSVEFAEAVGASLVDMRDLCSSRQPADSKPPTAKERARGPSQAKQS
As to the kind of experiment: Induction of ChAT activity in mouse SN49 cultured cells at 0.01 ug/mL after 3 days relative to control. Format: cell-based. In outline:
(§2)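 Mouse septal SN49 hybrid cells were grown in DMEM with 10% FBS and plated at 2 × 10^5 cells/well. After 24 h at 37 °C, compound was added for a further 48 h. ChAT was measured in Triton lysates as [14C]acetylcholine formed from 25 µM [14C]acetyl-CoA and 8 mM choline chloride (0.1 mM eserine, 37 °C, 1 h) by scintillation counting. Results are % of control, n = 3, with Dunnett test.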

Data set [5] addresses T1, Choline O-acetyltransferase (Rattus norvegicus). As to the kind of experiment: Induction of ChAT activity in rat forebrain cultured cells at 0.1 ug/mL after 3 days relative to control. Format: cell-based. An outline of the steps:
as §1

Data set [6] has the same target. As to the kind of experiment: Induction of ChAT activity in rat forebrain cultured cells at 1 ug/mL after 3 days relative to control. Format: cell-based. In outline: as §1
The target of data set [7] is T2, Choline O-acetyltransferase (Mus musculus). As to the kind of experiment: Induction of ChAT activity in mouse SN49 cultured cells at 1 ug/mL after 3 days relative to control. Format: cell-based. In outline: as §2
The target of data set [8] is T1, Choline O-acetyltransferase (Rattus norvegicus). As to the kind of experiment: Induction of ChAT activity in rat forebrain cultured cells at 10 ug/mL after 3 days relative to control. Format: cell-based. In outline: as §1
The target in data set [9] is T2, Choline O-acetyltransferase (Mus musculus). As to the kind of experiment: Induction of ChAT activity in mouse SN49 cultured cells at 0.1 ug/mL after 3 days relative to control. The class given is cell-based. An outline of the steps:
as §2

Data set [10] has the same target. As to the kind of experiment: Induction of ChAT activity in mouse SN49 cultured cells at 10 ug/mL after 3 days relative to control. Format: cell-based. In outline:
as §2

Data set [11] is filed under the species Rattus norvegicus. As to the kind of experiment: Induction of ChAT mRNA expression in rat forebrain cells at 0.1 ug/mL after 6 hrs by RT-PCR method. Format: functional, cell-based. An outline of the steps:
(§3)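 Cultured rat embryo basal forebrain cells were exposed for 6 h. ChAT mRNA was assessed by RT-PCR, and ethidium bromide-stained products were quantified by optical scanning as relative intensities.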

The species named for data set [12] is Rattus norvegicus. As to the kind of experiment: Induction of ChAT mRNA expression in rat forebrain cells at 1 ug/mL after 6 hrs by RT-PCR method. Format: functional, cell-based. An outline of the steps:
as §3

Data set [13] can be described thus: Cytotoxicity against rat forebrain cells at 10 ug/mL. Format: cell-based.
Data set [14] in a line: Cytotoxicity against rat basal forebrain cells at 10 ug/mL.

Active and inactive are the calls of the source. No cut-off for these calls is given here.

Turning to `C=C1CC[C@@H]2O[C@]2(COC(=O)CCCCCCCCCCCCC)C[C@H]2O[C@@]23[C@H](C(C)(C)O)CC[C@@]3(C)CC1`, the Activity was found to be 97.6% in data set [1] and 174% in data set [2].
In the case of `C=C1CC[C@@H]2O[C@]2(COC(=O)CCC)C[C@H]2O[C@@]23[C@H](C(C)(C)O)CC[C@@]3(C)CC1`, the Activity is 118% in data set [1] and 179% in data set [2].
For `C=C1CC[C@@H]2O[C@]2(COC(=O)CCCCC)C[C@H]2O[C@@]23[C@H](C(C)(C)O)CC[C@@]3(C)CC1`, the Activity in data set [1] worked out at 139%; in [2], 164%.
`C=C1CC[C@@H]2O[C@]2(COC(C)=O)C[C@H]2O[C@@]23[C@H](C(C)(C)O)CC[C@@]3(C)CC1`: the Activity came out at 89.2% in data set [1] and 210% in data set [2].
`C=C1CC[C@@H]2O[C@]2(COC(=O)c2ccccc2)C[C@H]2O[C@@]23[C@H](C(C)(C)O)CC[C@@]3(C)CC1`: the Activity was found to be 116% in data set [1] and 173% in data set [2].
For `C=C1CC[C@@H]2O[C@]2(COC(C)=O)C[C@H]2O[C@@]23[C@H](C(C)(C)O)CC[C@@]3(C)[C@H](OC(C)=O)C1`, the values for the Activity in data set [1] and in data set [2] were 11.5% and 161%, respectively.
As for `C=C1CC[C@@H]2O[C@]2(CO)C[C@H]2O[C@@]23[C@H](C(C)(C)O)CC[C@@]3(C)CC1` [STOLONIDIOL], the Activity in [3] amounted to 130%; in data set [4], 146%; in data set [5], 178%; in [6] it was 139%; in data set [7], 145%; in data set [8], 38.2%. The Activity in [9] is 142%; in [10], 92.7%; in data set [1] it was 127%; in [2], 231%; in [13], “Toxic”; in [14] it was “Toxic”. The result in the data set listed under Rattus norvegicus [11] and in the data set filed under Rattus norvegicus [12] was Active.
`C=C1CC[C@@H]2O[C@]2(COC(=O)CCCCCCCCCCC)C[C@H]2O[C@@]23[C@H](C(C)(C)O)CC[C@@]3(C)CC1`: the Activity in [1] was 108%; in data set [2] it was 143%.
Turning to `C=C1CC[C@@H](Cl)[C@@](O)(COC(=O)c2ccc(Br)cc2)C[C@H]2O[C@@]23[C@H](C(C)(C)O)CC[C@@]3(C)CC1`, the Activity in data set [1] stood at 96.7%; in data set [2], 95.3%.
Take `C=C1CC[C@@H](OC)[C@@](O)(CO)C[C@H]2O[C@@]23[C@H](C(C)(C)O)CC[C@@]3(C)CC1`: the values for the Activity in data set [1] and in [2] were 89.2% and 92.3%, respectively.
`COC1(OC)CC[C@@H]2O[C@]2(CO)C[C@H]2O[C@@]23[C@H](C(C)(C)O)CC[C@@]3(C)CC1`: the Activity in [1] stood at 109%; in data set [2] it was 104%.
Regarding `C=C1CC/C=C(/CO)C/C=C2\[C@H](C(C)(C)O)CC[C@@]2(C)CC1`, the Activity in [1] worked out at 109%; in data set [2], 122%.
